# Experimental data reported in ChEMBL document CHEMBL1155280, “New arylthioindoles and related bioisosteres at the sulfur bridging group. 4. Synthesis, tubulin polymerization, cell growth inhibition, and molecular modeling studies” (J Med Chem, 2009).
# Activity calls are given as the source filed them. The calls are words filed in the database; no cut-off is given here.
# Experiments:
# Saccharomyces cerevisiae [1] = assay: Toxicity in Saccharomyces cerevisiae assessed as growth inhibition at first dilution at 20 uM after 3 days; format: organism-based; conditions: in vivo, 72 h
# Procedure, shortened: (§1)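 S. cerevisiae BY4741 grown at 28 °C in minimal SD medium with 2% glucose. Exponential culture (5 × 10^6 cells/mL) exposed 18 h at 28 °C to compound at 20 μM, washed, resuspended in SD, serially diluted 10-fold, incubated overnight. Spotted onto YPD plates; growth scored by dilution reached after 3 days at 28 °C.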
# MCF7 [2] = assay: Growth inhibition of human MCF7 cells after 48 hrs by sulforhodamine B assay; format: functional, cell-based; conditions: MCF7, 48 h
# [3] = Inhibition of tubulin polymerization after 20 mins by spectrophotometry
# Procedure, shortened: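 Tubulin 10 μM in 0.8 M monosodium glutamate, pH 6.6, preincubated 15 min at 30 °C with varying drug, chilled on ice. GTP added to 0.4 mM, turbidity at 350 nm followed 20 min at 30 °C. Extent of assembly measured; IC50 ± SD.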
# Saccharomyces cerevisiae [4] = assay: Toxicity in Saccharomyces cerevisiae assessed as growth inhibition at second dilution at 20 uM after 3 days; format: organism-based; conditions: in vivo, 72 h; procedure, shortened: as §1
# Bos taurus = species on record: Bos taurus; assay: Inhibition of [3H]colchicine binding to bovine tubulin at 5 uM after 10 mins by DEAE-cellulose filter method
# M14 [5] = assay: Cytotoxicity against human M14 cells at 10 to 200 nM by MTT assay; format: functional, cell-based; conditions: TDE = time-dependent effect
# Procedure, shortened: (§2)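 MTT assay. Seeded 10^5 cells/well, compound added after 24 h at 10, 30, 50, 100, 150, 200 nM for 24 or 48 h. MTT 1 mg/mL, 2 h at 37 °C in dark, formazan dissolved in DMSO, read at 550 nm. Triplicate; 0.5% DMSO control.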
# MCF7 [6] = assay: Selectivity index, ratio of IC50 for HUVEC to IC50 for human MCF7 cells
# Procedure, shortened: (§3)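 Selectivity index: IC50 in the named nontransformed line divided by IC50 in MCF-7 cells.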
# HEK293 [7] = assay: Cytotoxicity against HEK293 cells assessed as effect on cell morphology at 300 nM after 48 hrs by time-lapse microscopy; format: cell-based; conditions: human, hek293, 48 h, 0.3 µM
# Procedure, shortened: (§4)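 Morphology of HEK and M14 cells followed by time-lapse microscopy in 96-well plates at 37 °C, 5% CO2, with images captured every hour over 48 h.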
# M14 [8] = assay: Cytotoxicity against human M14 cells after 48 hrs by MTT assay; format: functional, cell-based; conditions: for IC50: M14, 48 h; procedure, shortened: as §2
# HCT-116 [9] = assay: Antiproliferative activity against human HCT116 cells expressing mismatch repair gene MLH1 complemented with chromosome 3 assessed as cell proliferation at 0.5 uM after 24 hrs by MTT assay relative to control; format: functional; conditions: HCT-116, 24 h, read-out: Activity
# Procedure, shortened: (§5)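 HeLa and HCT116/chr3 cells grown at 37 °C, 5% CO2 in D-MEM with 10% fetal calf serum (HCT116/chr3 medium plus 500 μg/mL G418). Seeded 1 × 10^3 cells/well, treated 24 h later for 24 h from 10 mM DMSO stock; 1% DMSO solvent control. Quadruplicate, repeated three times; given as % of control ± SD.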
# Homo sapiens = species on record: Homo sapiens; assay: Selectivity index, ratio of IC50 for HSMC to IC50 for human MCF7; procedure, shortened: as §3
# [10] = Growth inhibition of mouse J774.1 cells at 300 nM after 48 hrs by MTT assay relative to control; format: cell-based; conditions: read-out: GI
# A10 = assay: Growth inhibition of rat A10 cells; format: cell-based
# Procedure, shortened: (§6)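 Human aortic smooth muscle, PtK2 kidney epithelial, rat A10 aortic smooth muscle and HUVEC lines grown as the supplier recommends, under 5% CO2.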
# HCT-116 [11] = assay: Antiproliferative activity against human HCT116 cells expressing mismatch repair gene MLH1 complemented with chromosome 3 assessed as cell proliferation at 1 uM after 24 hrs by MTT assay relative to control; format: functional; conditions: HCT-116, 24 h, read-out: Activity; procedure, shortened: as §5
# HEK293 [12] = assay: Cytotoxicity against HEK293 cells after 48 hrs by MTT assay; format: cell-based, Homo sapiens; conditions: for IC50: Homo sapiens, HEK293, 48 h; for Activity: human, hek293, 48 h; procedure, shortened: as §2
# HUVEC = assay: Growth inhibition of HUVEC; format: cell-based; conditions: Homo sapiens; procedure, shortened: as §6
# MCF7 [13] = assay: Selectivity index, ratio of IC50 for rat A10 cells to IC50 for human MCF7 cells; format: functional; procedure, shortened: as §3
# [14] = Growth inhibition of HSMC; format: cell-based; conditions: Homo sapiens; procedure, shortened: as §6
# [15] = Growth inhibition of Potorous tridactylus PtK2 cells; format: cell-based; procedure, shortened: as §6
# U-937 [16] = assay: Cytotoxicity against human U937 cells at 10 to 200 nM by MTT assay; format: functional, cell-based; conditions: TDE = time-dependent effect; procedure, shortened: as §2
# MCF7 [17] = assay: Selectivity index, ratio of IC50 for Potorous tridactylus PtK2 cells to IC50 for human MCF7 cells; format: functional; procedure, shortened: as §3
# U-937 [18] = assay: Cytotoxicity against human U937 cells after 48 hrs by MTT assay; format: functional, cell-based; conditions: for IC50: U-937, 48 h; procedure, shortened: as §2
# M14 [19] = assay: Cytotoxicity against human M14 cells assessed as effect on cell morphology at 300 nM after 48 hrs by time-lapse microscopy; format: functional, cell-based; procedure, shortened: as §4
# HeLa [20] = assay: Antiproliferative activity against human HeLa cells assessed as cell proliferation at 1 uM after 24 hrs by MTT assay relative to control; format: functional; conditions: read-out: Activity; procedure, shortened: as §5
# HEK293 [21] = assay: Cytotoxicity against HEK293 cells at 10 to 200 nM by MTT assay; format: cell-based; conditions: human, hek293, 0.2 µM; TDE = time-dependent effect; procedure, shortened: as §2
# HeLa [22] = assay: Antiproliferative activity against human HeLa cells assessed as cell proliferation at 0.5 uM after 24 hrs by MTT assay relative to control; format: functional; conditions: read-out: Activity; procedure, shortened: as §5
smiles,measurement,setting,value
COc1cc(Cn2cccc2C(=O)O)cc(OC)c1OC,Activity,Saccharomyces cerevisiae [1],Toxic
same,IC50,MCF7 [2],> 2500 nM
same,IC50,[3],> 40000 nM
same,Activity,Saccharomyces cerevisiae [4],Non-toxic
COC(=O)c1[nH]c2ccccc2c1Sc1cc(OC)c(OC)c(OC)c1,inhibition,Bos taurus,74%
same,IC50,[3],2900 nM
COC(=O)c1[nH]c2ccc(OC)cc2c1S(=O)c1cc(OC)c(OC)c(OC)c1 (stereo not drawn),IC50,[3],> 40000 nM
COC(=O)c1[nH]c2ccc(OC)cc2c1C(O)c1cc(OC)c(OC)c(OC)c1 (stereo not drawn),IC50,[3],> 40000 nM
COc1cc(C(=O)c2c[nH]c3ccccc23)cc(OC)c1OC,IC50,MCF7 [2],150 nM
same,inhibition,Bos taurus,26%
same,IC50,[3],3500 nM
COC(=O)c1[nH]c2ccc(OC)cc2c1C(=O)c1cc(OC)c(OC)c(OC)c1,Activity,M14 [5],tde
same,Ratio IC50,MCF7 [6],6.5
same,Activity,HEK293 [7],Toxic
same,Activity,M14 [8],Dose-dependent effect
same,IC50,M14 [8],100 nM
same,growth at 0.5 µM,HCT-116 [9],57%
same,Ratio IC50,Homo sapiens,2.1
same,"inhibition at 48 h, 0.3 µM",[10],20%
same,IC50,A10,95 nM
same,growth at 1 µM,HCT-116 [11],55%
same,IC50,HEK293 [12],140 nM
same,Activity,HEK293 [12],Dose-dependent effect
same,IC50,HUVEC,110 nM
same,Ratio IC50,MCF7 [13],5.6
same,IC50,MCF7 [2],17 nM
same,IC50,[14],35 nM
same,IC50,[15],190 nM
same,Activity,U-937 [16],tde
same,Ratio IC50,MCF7 [17],11
same,Activity,U-937 [18],Dose-dependent effect
same,IC50,U-937 [18],155 nM
same,Activity,M14 [19],Active
same,inhibition,Bos taurus,78%
same,growth at 1 µM,HeLa [20],54%
same,IC50,[3],670 nM
same,Activity,HEK293 [21],tde
same,growth at 0.5 µM,HeLa [22],55%
CCOC(=O)c1[nH]c2ccc(Cl)cc2c1C(=O)Cc1cc(OC)c(OC)c(OC)c1,IC50,[3],> 40000 nM
CCOC(=O)c1[nH]c2ccc(Cl)cc2c1C(=O)c1cc(OC)c(OC)c(OC)c1,IC50,MCF7 [2],110 nM
same,inhibition,Bos taurus,49%
same,IC50,[3],1400 nM
COc1cc(Sc2c[nH]c3ccc(Cl)cc23)cc(OC)c1OC,inhibition,Bos taurus,51%
same,IC50,[3],2600 nM
COC(=O)c1[nH]c2ccc(OC)cc2c1Cc1cc(OC)c(OC)c(OC)c1,Activity,M14 [5],tde
same,Ratio IC50,MCF7 [6],5.2
same,Activity,HEK293 [7],Toxic
same,Activity,M14 [8],Dose-dependent effect
same,IC50,M14 [8],137 nM
same,growth at 0.5 µM,HCT-116 [9],69%
same,Ratio IC50,Homo sapiens,2.1
same,"inhibition at 48 h, 0.3 µM",[10],20%
same,IC50,A10,130 nM
same,growth at 1 µM,HCT-116 [11],69%
same,IC50,HEK293 [12],181 nM
same,Activity,HEK293 [12],Dose-dependent effect
same,IC50,HUVEC,170 nM
same,Ratio IC50,MCF7 [13],3.9
same,IC50,MCF7 [2],33 nM
same,IC50,[14],70 nM
same,IC50,[15],190 nM
same,Activity,U-937 [16],tde
same,Ratio IC50,MCF7 [17],5.8
same,Activity,U-937 [18],Dose-dependent effect
same,IC50,U-937 [18],189 nM
same,Activity,M14 [19],Active
same,inhibition,Bos taurus,59%
same,growth at 1 µM,HeLa [20],51%
same,IC50,[3],1400 nM
same,Activity,HEK293 [21],tde
same,growth at 0.5 µM,HeLa [22],52%
COc1cc(Cc2c[nH]c3ccc(Cl)cc23)cc(OC)c1OC,IC50,[3],24000 nM
CCOC(=O)c1cn(Cc2cc(OC)c(OC)c(OC)c2)cn1,IC50,[3],> 40000 nM
COc1ccc2[nH]cc(Cc3cc(OC)c(OC)c(OC)c3)c2c1,IC50,[3],14000 nM
COc1cc(Cn2c(C)c(C)c(C)c2C(=O)OCCOCCO)cc(OC)c1OC,IC50,[3],> 40000 nM
CCOC(=O)c1[nH]c2ccc(OC)cc2c1Cc1cc(OC)c(OC)c(OC)c1,IC50,MCF7 [2],93 nM
same,inhibition,Bos taurus,42%
same,IC50,[3],2800 nM
CCOC(=O)c1c(C)c(C)c(C)n1Cc1cc(OC)c(OC)c(OC)c1,IC50,[3],> 40000 nM
COc1cc(Sc2c[nH]c3ccccc23)cc(OC)c1OC,inhibition,Bos taurus,68%
same,IC50,[3],2600 nM
CCOC(=O)c1[nH]c2ccc(Cl)cc2c1CCc1cc(OC)c(OC)c(OC)c1,IC50,[3],> 40000 nM
CCOC(=O)c1[nH]c2ccc(OC)cc2c1Sc1cc(OC)c(OC)c(OC)c1,IC50,MCF7 [2],46 nM
same,inhibition,Bos taurus,71%
same,IC50,[3],2400 nM
COC(=O)c1[nH]c2ccccc2c1Cc1cc(OC)c(OC)c(OC)c1,IC50,MCF7 [2],190 nM
same,inhibition,Bos taurus,33%
same,IC50,[3],4200 nM
